Data taken from ChEMBL document CHEMBL1129408, “Development of novel, potent, and selective dopamine reuptake inhibitors through alteration of the piperazine ring of 1-[2-(diphenylmethoxy)ethyl]-and 1-[2-[bis(4-fluorophenyl)methoxy]ethyl]-4-(3-phenylpropyl)piperazines (GBR 12935 and GBR 12909)” (J Med Chem, 1996).

Assays:
[1] = molecular target: Sodium-dependent serotonin transporter (Rattus norvegicus, UniProt P31652); assay: Inhibition of [3H]5-HT reuptake at rat serotonin transporter
Outline: (§1)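 Uptake into synaptosomes in Krebs-phosphate buffer, pH 7.4, with ascorbic acid 1 mg/mL and pargyline 50 µM. Final tracer was 5 nM [3H]DA or 2 nM [3H]5HT. Incubated at 25 °C for 15 min (DA) or 30 min (5HT), then filtered and filter tritium counted. IC50 derived.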

[2] = molecular target: T1, Sodium-dependent dopamine transporter (Rattus norvegicus, UniProt P23977); assay: Binding affinity against dopamine transporter using radioligand as [3H]GBR 12935
T1 sequence (P23977 whole entry): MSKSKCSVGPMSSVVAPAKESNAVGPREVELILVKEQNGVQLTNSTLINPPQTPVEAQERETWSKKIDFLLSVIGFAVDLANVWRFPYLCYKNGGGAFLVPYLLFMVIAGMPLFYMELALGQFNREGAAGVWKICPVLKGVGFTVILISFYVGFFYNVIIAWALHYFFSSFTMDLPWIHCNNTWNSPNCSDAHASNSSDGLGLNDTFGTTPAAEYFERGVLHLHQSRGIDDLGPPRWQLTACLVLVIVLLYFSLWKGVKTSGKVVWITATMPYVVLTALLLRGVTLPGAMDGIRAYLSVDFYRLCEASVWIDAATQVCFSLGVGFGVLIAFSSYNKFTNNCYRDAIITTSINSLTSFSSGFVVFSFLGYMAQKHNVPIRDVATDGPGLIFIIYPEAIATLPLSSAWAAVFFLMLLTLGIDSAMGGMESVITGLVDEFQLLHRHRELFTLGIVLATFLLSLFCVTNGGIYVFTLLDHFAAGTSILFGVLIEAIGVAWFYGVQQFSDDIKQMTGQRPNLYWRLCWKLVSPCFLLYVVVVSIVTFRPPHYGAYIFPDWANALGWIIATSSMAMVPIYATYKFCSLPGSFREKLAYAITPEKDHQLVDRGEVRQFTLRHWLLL
Outline: (§2)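 DAT binding by displacement of 2 nM [3H]GBR 12935 or 0.01 nM [125I]RTI 55. Drugs were in 55.2 mM sodium phosphate buffer, pH 7.4, with 1 mg/mL BSA; radioligand was in the same buffer with chymostatin, leupeptin, EDTA and EGTA. Incubated in triplicate for 18-24 h at 4 °C to equilibrium, then filtered over polyethylenimine-presoaked GF/B filters. IC50 derived.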

[3] = molecular target: T1, Sodium-dependent dopamine transporter; assay: Inhibition of dopamine DA reuptake; outline: as §1
[4] = molecular target: Monoamine transporters; serotonin & dopamine (Rattus norvegicus) (UniProt P31652+P23977); assay: Ratio of binding affinities of Serotonin transporter vs Dopamine transporter reuptake; assay type: protein assay
Monoamine transporters; serotonin & dopamine (Rattus norvegicus), sequence (P23977 whole entry, looked up): as the sequence (P23977 whole entry) above
Monoamine transporters; serotonin & dopamine (Rattus norvegicus), sequence (P31652 whole entry, looked up): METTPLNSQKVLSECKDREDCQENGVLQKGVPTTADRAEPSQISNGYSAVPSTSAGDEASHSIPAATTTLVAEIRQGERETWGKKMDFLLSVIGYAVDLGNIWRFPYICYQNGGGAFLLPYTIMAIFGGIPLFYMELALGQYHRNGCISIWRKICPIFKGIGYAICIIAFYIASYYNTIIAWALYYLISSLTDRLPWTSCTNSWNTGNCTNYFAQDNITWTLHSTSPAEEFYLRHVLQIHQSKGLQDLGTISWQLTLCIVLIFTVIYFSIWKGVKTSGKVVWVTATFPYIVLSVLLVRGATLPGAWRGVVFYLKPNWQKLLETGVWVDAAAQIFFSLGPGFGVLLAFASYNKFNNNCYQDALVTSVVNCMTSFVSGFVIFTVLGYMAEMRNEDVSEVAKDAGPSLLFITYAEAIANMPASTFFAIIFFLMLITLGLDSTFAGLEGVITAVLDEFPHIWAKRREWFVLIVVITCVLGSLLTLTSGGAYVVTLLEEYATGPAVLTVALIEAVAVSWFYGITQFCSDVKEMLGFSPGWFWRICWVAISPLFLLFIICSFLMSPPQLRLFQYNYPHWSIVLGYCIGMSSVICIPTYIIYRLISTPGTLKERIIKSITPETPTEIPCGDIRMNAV
Outline: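 Ratio is the IC50 for [3H]5HT reuptake over the IC50 for [3H]DA reuptake. Both were measured in synaptosomes at 25 °C: 2 nM [3H]5HT for 30 min and 5 nM [3H]DA for 15 min, in Krebs-phosphate buffer, pH 7.4, with pargyline and ascorbic acid.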

[5] = molecular target: T1, Sodium-dependent dopamine transporter; assay: Binding against Dopamine transporter using radioligand as [3H]GBR 12935
[6] = molecular target: T1, Sodium-dependent dopamine transporter; assay: Compound was tested for binding affinity against dopamine transporter using radioligand as [3H]-RTI 55; outline: as §2
[7] = molecular target: T1, Sodium-dependent dopamine transporter; assay: Compound was tested for binding against Dopamine transporter using radioligand as […]
[8] = Ratio of receptor binding affinities of [3H]5-HT vs [125I]-RTI 55 uptake

Sodium-dependent serotonin transporter, sequence (P31652 whole entry): as the sequence (P31652 whole entry, looked up) above

SMILES | IC50 [1] [nM] | IC50 [2] [nM] | IC50 [3] [nM] | Ratio [4] | IC50 [5] [nM] | IC50 [6] [nM] | IC50 [7] [nM] | Ratio [8]
c1ccc(C(OCCN2CCNCC2)c2ccccc2)cc1 | 9570 | 110 | 124 | 1.1 |  |  |  | 
c1ccc(C(OCCN2CCCNCC2)c2ccccc2)cc1 | 14300 | 1360 | 651 | 22 |  |  |  | 
Fc1ccc(C(OCCN2CCCN(CCCc3ccccc3)CC2)c2ccc(F)cc2)cc1 | 112 |  | 3.4 | 33 | 4.4 |  |  | 
NCCCCNCCOC(c1ccccc1)c1ccccc1 | 6830 | 9780 |  |  |  |  |  | 
C[C@@H]1CN(CCOC(c2ccc(F)cc2)c2ccc(F)cc2)[C@@H](C)CN1CCOC(c1ccc(F)cc1)c1ccc(F)cc1 | 4240 | 36 | 86 | 2.4 |  |  |  | 
CC1(C)CN(CCCc2ccccc2)CCN(CCOC(c2ccccc2)c2ccccc2)C1 | 3150 | 286 | 87 | 36 |  |  |  | 
CNCCN(C)CCOC(c1ccccc1)c1ccccc1 | > 10000 | 834 | 545 |  |  |  |  | 
c1ccc(CCCNC[C@H]2CCCN2CCOC(c2ccccc2)c2ccccc2)cc1 | 3210 | 747 | 127 | 25 |  |  |  | 
c1ccc(CCCN2CCNCC2)cc1 | 361 |  | > 30000 |  | > 30000 |  |  | 
c1ccc(CCCNC2CCCCN(CCOC(c3ccccc3)c3ccccc3)C2)cc1 (centres undefined) | 1480 | 20 | 9.3 | 159 |  |  |  | 
C(=C\c1ccccc1)/CN1CCCN(CCOC(c2ccccc2)c2ccccc2)CC1 | 503 | 8.6 | 0.6 | 838 |  |  |  | 
Fc1ccc(C(OCCN2CCCN(C/C=C/c3ccccc3)CC2)c2ccc(F)cc2)cc1 | 234 |  | 3.4 | 69 | 2.6 |  |  | 
c1ccc(CCCN2CCCCC(NCCOC(c3ccccc3)c3ccccc3)C2)cc1 (centres undefined) | 2860 | 74 | 57 | 50 |  |  |  | 
C[C@@H]1CN(CCOC(c2ccc(F)cc2)c2ccc(F)cc2)[C@@H](C)CN1 | 8940 | 106 | 30 | 298 |  | 44 |  | 
c1ccc(CCCN2CCCCN(CCOC(c3ccccc3)c3ccccc3)CC2)cc1 | 1590 | 864 | 93 | 17 |  |  |  | 
C[C@@H]1CN(CCOC(c2ccc(F)cc2)c2ccc(F)cc2)[C@@H](C)CN1C/C=C/c1ccccc1 | 1180 |  | 28 | 42 | 23 |  |  | 
C[C@@H]1CN(CCCc2ccccc2)[C@@H](C)CN1 | 12200 |  | > 30000 |  | > 30000 |  |  | 
C[C@@H]1CN(CCCc2ccccc2)[C@@H](C)CN1CCCc1ccccc1 | 2530 | 9940 | 1330 | 0.1 |  |  |  | 

SMILES | IC50 [1] [nM] | IC50 [2] [nM] | IC50 [3] [nM] | Ratio [4] | IC50 [5] [nM] | IC50 [6] [nM] | IC50 [7] [nM] | Ratio [8]
C[C@@H]1CN(CCOC(c2ccccc2)c2ccccc2)[C@@H](C)CN1CCCc1ccccc1 | 1730 |  |  |  | 21 |  |  | 
CC(C)(CN)CNCCOC(c1ccccc1)c1ccccc1 | > 10000 | 1460 | 453 |  |  |  |  | 
CN(CCCc1ccccc1)CCN(C)CCOC(c1ccccc1)c1ccccc1 | 2450 | 27 |  |  |  |  |  | 
c1ccc(CCCN2CCN(CCCc3ccccc3)CC2)cc1 | 1340 |  | 1640 | 0.2 | 7760 |  |  | 
c1ccc(CCCNCCCCNCCOC(c2ccccc2)c2ccccc2)cc1 | 376 |  | 35 | 11 | 80 |  |  | 
Oc1cccc(CCCNC[C@@H]2CCCN2CCOC(c2ccccc2)c2ccccc2)c1 | 857 | 222 | 31 | 28 |  |  |  | 
C[C@@H]1CN(CCOC(c2ccc(F)cc2)c2ccc(F)cc2)[C@@H](C)CN1CCCc1ccccc1 | 459 |  | 15 | 31 | 40 |  |  | 
c1ccc(CCCN2CCCN(CCOC(c3ccccc3)c3ccccc3)CC2)cc1 | 34100 | 7.9 | 7.2 | 4740 |  |  |  | 
Fc1ccc(C(OCCN2CCNCC2)c2ccc(F)cc2)cc1 | 1400 |  | 71 | 0.7 | 104 |  |  | 
C[C@@H]1CN(CCOC(c2ccccc2)c2ccccc2)[C@@H](C)CN1C/C=C/c1ccccc1 | 2680 | 103 | 20 | 134 |  |  |  | 
Fc1ccc(C(OCCN2CCC[C@H]2CNCCCc2ccccc2)c2ccc(F)cc2)cc1 | 20100 |  | 29 | 693 | 104 |  |  | 
Fc1ccc(C(OCCN2CCCNCC2)c2ccc(F)cc2)cc1 | 2080 | 143 | 17 | 122 |  |  |  | 
Fc1ccc(C(OCCN2CCN(CCOC(c3ccc(F)cc3)c3ccc(F)cc3)CC2)c2ccc(F)cc2)cc1 | 278 |  | 40 | 5.5 | 7.3 |  | 1.1 | 36.4
CC(C)(CNCCCc1ccccc1)CNCCOC(c1ccccc1)c1ccccc1 | 1890 | 169 | 83 | 23 |  |  |  | 
c1ccc(CCCNC[C@@H]2CCCN2CCOC(c2ccccc2)c2ccccc2)cc1 | 986 | 5.1 | 0.7 | 1410 |  |  |  | 
c1ccc(C(OCCN2CCN(CCOC(c3ccccc3)c3ccccc3)CC2)c2ccccc2)cc1 | 1710 |  | 12 | 1.3 | 9.3 |  | 1.6 | 7.5
C[C@@H]1CN(CCOC(c2ccccc2)c2ccccc2)[C@@H](C)CN1 | 25300 | 1000 | 138 | 183 |  |  |  | 
C[C@@H]1CN(CCOC(c2ccccc2)c2ccccc2)[C@@H](C)CN1CCOC(c1ccccc1)c1ccccc1 | 6220 | 33 | 35 | 1.1 |  |  |  | 
